Data from publication PMC3113683 (Biochemistry, 2009).
No end group written: not given here. *: point of attachment. Biotin = O=C1N[C@H]2[C@H](CS[C@H]2CCCCC(=O)*)N1

T1: LYP300 (Homo sapiens, UniProt Q9Y2R2)
T1 sequence (Q9Y2R2 1-300): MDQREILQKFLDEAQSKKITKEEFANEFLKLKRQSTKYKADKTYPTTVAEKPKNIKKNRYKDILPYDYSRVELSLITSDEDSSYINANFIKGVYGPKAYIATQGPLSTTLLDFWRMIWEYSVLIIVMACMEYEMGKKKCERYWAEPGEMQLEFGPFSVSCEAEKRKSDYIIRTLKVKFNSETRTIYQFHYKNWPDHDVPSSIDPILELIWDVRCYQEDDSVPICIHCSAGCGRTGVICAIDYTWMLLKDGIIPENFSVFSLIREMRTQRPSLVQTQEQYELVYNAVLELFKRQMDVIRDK


Tests used:
LYP300 = molecular target: T1, LYP300; assay: Phosphatase assay, trans effect of peptides on LYP300; type: biochemical; conditions: Figure 5A,C; 5 nM LYP300; DiFMUP; Bis-Tris pH 6.0
LYP [1] = type: biochemical, human; conditions: Figure 2D; Vmax, 1 nM enzyme, 0.16 mM peptide, triplicate
LYP [2] = type: biochemical, human; conditions: Figure 2C; Vmax, 1 nM enzyme, 0.4 mM DiFMUP, triplicate
Method in brief: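 FLAG-tagged full-length LYP and C-terminal truncations (aa 1−300, 1−423, 1−517, 1−600) were expressed in baculovirus-infected Sf9 cells. They were purified on M2-FLAG beads, eluted with FLAG peptide plus DTT into 50 mM Tris-HCl pH 8.0, 0.5 mM EDTA, 1 mM DTT (>80% pure). Activity was measured under Vmax conditions in 50−100 mM Bis-Tris pH 6.0, 1−5 mM DTT. DiFMUP hydrolysis was followed continuously by fluorescence (ex 360, em 460 nm), with background subtracted using no-enzyme triplicates.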

[3] = system: T cell receptor (TCR) signaling; conditions: T cells; ref [4]-[8]; cited from earlier work
[4] = Gel filtration chromatography; type: physicochemical; conditions: Superdex 75 10/300 GL; TNE and phosphatase buffers

Molecule	Phosphatase activity on pTyr peptide (LYP [1])	Phosphatase activity on DiFMUP (LYP [2])	further results
HSGTESQAKHCIPEKNHTLQ [peptide of amino acids 301−320]			Inhibition of LYP300 phosphatase activity by peptide (LYP300): substantial inhibition of the phosphatase activity
biotin-ATAPRIDDEIPPPLPVRTPESFIVVEEAGEFSPNVPKSLS (Biotin-ATAPRIDDEIPPPLPVRTPESFIVVEEAGEFSPNVPKSLS) [peptide of amino acids 604−643, reference compound]			Inhibition of LYP300 phosphatase activity by peptide (LYP300): did not lead to any significant inhibition of the phosphatase activity
LYP/S227: inactive mutant of LYP (protein, UniProt Q9Y2R2 1-807, looked up, variant C227S) Tyrosine-protein phosphatase …: MDQREILQKFLDEAQSKKITKEEFANEFLKLKRQSTKYKADKTYPTTVAEKPKNIKKNRYKDILPYDYSRVELSLITSDEDSSYINANFIKGVYGPKAYIATQGPLSTTLLDFWRMIWEYSVLIIVMACMEYEMGKKKCERYWAEPGEMQLEFGPFSVSCEAEKRKSDYIIRTLKVKFNSETRTIYQFHYKNWPDHDVPSSIDPILELIWDVRCYQEDDSVPICIHSSAGCGRTGVICAIDYTWMLLKDGIIPENFSVFSLIREMRTQRPSLVQTQEQYELVYNAVLELFKRQMDVIRDKHSGTESQAKHCIPEKNHTLQADSYSPNLPKSTTKAAKMMNQQRTKMEIKESSSFDFRTSEISAKEELVLHPAKSSTSFDFLELNYSFDKNADTTMKWQTKAFPIVGEPLQKHQSLDLGSLLFEGCSNSKPVNAAGRYFNSKVPITRTKSTPFELIQQRETKEVDSKENFSYLESQPHDSCFVEMQAQKVMHVSSAELNYSLPYDSKHQIRNASNVKHHDSSALGVYSYIPLVENPYFSSWPPSGTSSKMSLDLPEKQDGTVFPSSLLPTSSTSLFSYYNSHDSLSLNSPTNISSLLNQESAVLATAPRIDDEIPPPLPVRTPESFIVVEEAGEFSPNVPKSLSSAVKVKIGTSLEWGGTSEPKKFDDSVILRPSKSVKLRSPKSELHQDRSSPPPPLPERTLESFFLADEDCMQAQSIETYSTSYPDTMENSTSSKQTLKTPGKSFTRSKSLKILRNMKKSICNSCPPNKPAESVQSNNSSSFLNFGFANRFSKPKGPRNPPPTWNI	did not exhibit any activity	did not exhibit any activity	
LYP: lymphoid tyrosine phosphatase LYP, encoded by the PTPN22 gene (protein, UniProt Q9Y2R2 1-807, looked up, HA tag) Tyrosine-protein phosphatase …: MDQREILQKFLDEAQSKKITKEEFANEFLKLKRQSTKYKADKTYPTTVAEKPKNIKKNRYKDILPYDYSRVELSLITSDEDSSYINANFIKGVYGPKAYIATQGPLSTTLLDFWRMIWEYSVLIIVMACMEYEMGKKKCERYWAEPGEMQLEFGPFSVSCEAEKRKSDYIIRTLKVKFNSETRTIYQFHYKNWPDHDVPSSIDPILELIWDVRCYQEDDSVPICIHCSAGCGRTGVICAIDYTWMLLKDGIIPENFSVFSLIREMRTQRPSLVQTQEQYELVYNAVLELFKRQMDVIRDKHSGTESQAKHCIPEKNHTLQADSYSPNLPKSTTKAAKMMNQQRTKMEIKESSSFDFRTSEISAKEELVLHPAKSSTSFDFLELNYSFDKNADTTMKWQTKAFPIVGEPLQKHQSLDLGSLLFEGCSNSKPVNAAGRYFNSKVPITRTKSTPFELIQQRETKEVDSKENFSYLESQPHDSCFVEMQAQKVMHVSSAELNYSLPYDSKHQIRNASNVKHHDSSALGVYSYIPLVENPYFSSWPPSGTSSKMSLDLPEKQDGTVFPSSLLPTSSTSLFSYYNSHDSLSLNSPTNISSLLNQESAVLATAPRIDDEIPPPLPVRTPESFIVVEEAGEFSPNVPKSLSSAVKVKIGTSLEWGGTSEPKKFDDSVILRPSKSVKLRSPKSELHQDRSSPPPPLPERTLESFFLADEDCMQAQSIETYSTSYPDTMENSTSSKQTLKTPGKSFTRSKSLKILRNMKKSICNSCPPNKPAESVQSNNSSSFLNFGFANRFSKPKGPRNPPPTWNI			Inhibition of T cell receptor signaling [3]: potently inhibit T cell receptor (TCR) signaling
LYP423: LYP truncation, amino acids 1−423 (protein, UniProt Q9Y2R2 1-423, looked up, fragment) MDQREILQKFLDEAQSKKITKEEFANEFLKLKRQSTKYKADKTYPTTVAEKPKNIKKNRYKDILPYDYSRVELSLITSDEDSSYINANFIKGVYGPKAYIATQGPLSTTLLDFWRMIWEYSVLIIVMACMEYEMGKKKCERYWAEPGEMQLEFGPFSVSCEAEKRKSDYIIRTLKVKFNSETRTIYQFHYKNWPDHDVPSSIDPILELIWDVRCYQEDDSVPICIHCSAGCGRTGVICAIDYTWMLLKDGIIPENFSVFSLIREMRTQRPSLVQTQEQYELVYNAVLELFKRQMDVIRDKHSGTESQAKHCIPEKNHTLQADSYSPNLPKSTTKAAKMMNQQRTKMEIKESSSFDFRTSEISAKEELVLHPAKSSTSFDFLELNYSFDKNADTTMKWQTKAFPIVGEPLQKHQSLDLGSLLFE	slightly increased activity	slightly increased activity	
LYP300: truncation of LYP immediately C-terminal to the catalytic domain (amino acids 1−300) (protein, left off: HA, N-terminal, kept) MDQREILQKFLDEAQSKKITKEEFANEFLKLKRQSTKYKADKTYPTTVAEKPKNIKKNRYKDILPYDYSRVELSLITSDEDSSYINANFIKGVYGPKAYIATQGPLSTTLLDFWRMIWEYSVLIIVMACMEYEMGKKKCERYWAEPGEMQLEFGPFSVSCEAEKRKSDYIIRTLKVKFNSETRTIYQFHYKNWPDHDVPSSIDPILELIWDVRCYQEDDSVPICIHCSAGCGRTGVICAIDYTWMLLKDGIIPENFSVFSLIREMRTQRPSLVQTQEQYELVYNAVLELFKRQMDVIRDK	greatly increased phosphatase activity	greatly increased phosphatase activity	Oligomeric state by gel filtration [4]: elute as monomers
LYP300/S227: inactive mutant of LYP300 (protein, UniProt Q9Y2R2 1-300, looked up, fragment C227S) MDQREILQKFLDEAQSKKITKEEFANEFLKLKRQSTKYKADKTYPTTVAEKPKNIKKNRYKDILPYDYSRVELSLITSDEDSSYINANFIKGVYGPKAYIATQGPLSTTLLDFWRMIWEYSVLIIVMACMEYEMGKKKCERYWAEPGEMQLEFGPFSVSCEAEKRKSDYIIRTLKVKFNSETRTIYQFHYKNWPDHDVPSSIDPILELIWDVRCYQEDDSVPICIHSSAGCGRTGVICAIDYTWMLLKDGIIPENFSVFSLIREMRTQRPSLVQTQEQYELVYNAVLELFKRQMDVIRDK	did not exhibit any activity	did not exhibit any activity	
